Numbering of substitutions follows the chain as printed.
Experiments:
Conditions in all cases: stereoisomer not certain
OR9A4 (Homo sapiens) = molecular target: T1, OR9A4 (Homo sapiens) (UniProt Q8NGU2)
T1 sequence (whole entry): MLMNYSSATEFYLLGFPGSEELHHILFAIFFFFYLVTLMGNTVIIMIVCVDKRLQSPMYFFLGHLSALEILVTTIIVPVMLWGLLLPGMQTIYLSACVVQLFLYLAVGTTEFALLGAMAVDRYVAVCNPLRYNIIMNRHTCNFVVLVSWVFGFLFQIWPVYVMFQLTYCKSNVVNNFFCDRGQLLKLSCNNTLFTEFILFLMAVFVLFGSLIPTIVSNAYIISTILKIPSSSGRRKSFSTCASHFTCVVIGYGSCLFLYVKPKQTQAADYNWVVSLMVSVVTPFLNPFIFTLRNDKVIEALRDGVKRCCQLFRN
Summary of the method: (§1)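 Each receptor–molecule pair is labelled responsive or non-responsive (inactive) according to whether the original authors judged the measured signal statistically different from baseline. The data were taken from the main text and supplementary material of published papers and checked for typos and inconsistencies. Assay methods differed by source, with transient luciferase assays in mammalian cell lines being common.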

OR9G1 (Homo sapiens) = molecular target: T2, OR9G1 (Homo sapiens) (UniProt Q8NH87)
T2 sequence (whole entry): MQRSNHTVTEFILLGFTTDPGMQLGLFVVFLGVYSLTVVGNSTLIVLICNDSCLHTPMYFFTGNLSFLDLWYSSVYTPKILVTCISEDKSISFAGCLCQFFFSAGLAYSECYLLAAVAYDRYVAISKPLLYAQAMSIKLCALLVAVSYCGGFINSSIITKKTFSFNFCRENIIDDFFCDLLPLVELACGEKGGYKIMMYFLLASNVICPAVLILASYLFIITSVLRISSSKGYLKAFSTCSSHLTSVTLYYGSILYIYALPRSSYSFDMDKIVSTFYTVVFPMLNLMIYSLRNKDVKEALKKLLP
Summary of the method: as §1

OR9G4 (Homo sapiens) = molecular target: T3, OR9G4 (Homo sapiens) (UniProt Q8NGQ1)
T3 sequence (whole entry): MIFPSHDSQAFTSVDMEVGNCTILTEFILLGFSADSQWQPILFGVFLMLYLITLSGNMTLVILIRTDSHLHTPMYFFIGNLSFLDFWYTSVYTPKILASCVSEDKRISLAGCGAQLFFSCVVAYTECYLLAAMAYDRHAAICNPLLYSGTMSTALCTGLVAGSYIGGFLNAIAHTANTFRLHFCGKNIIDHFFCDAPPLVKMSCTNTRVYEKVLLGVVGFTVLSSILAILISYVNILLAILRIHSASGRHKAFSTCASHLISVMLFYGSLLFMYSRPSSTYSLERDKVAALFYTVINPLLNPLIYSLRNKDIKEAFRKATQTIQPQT
Summary of the method: as §1

OR9G9 (Homo sapiens) = molecular target: T4, OR9G9 (Homo sapiens) (UniProt P0C7N8)
T4 sequence (whole entry): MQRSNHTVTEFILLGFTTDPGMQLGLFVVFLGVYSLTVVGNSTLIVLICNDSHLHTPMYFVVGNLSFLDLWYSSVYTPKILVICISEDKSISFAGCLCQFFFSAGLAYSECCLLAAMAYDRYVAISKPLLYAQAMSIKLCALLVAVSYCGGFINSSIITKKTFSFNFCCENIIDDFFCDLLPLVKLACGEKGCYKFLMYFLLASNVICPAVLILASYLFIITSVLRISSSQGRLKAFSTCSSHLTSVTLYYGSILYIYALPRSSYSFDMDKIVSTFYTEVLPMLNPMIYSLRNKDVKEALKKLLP
Summary of the method: as §1

OR9I1 (Homo sapiens) = molecular target: T5, OR9I1 (Homo sapiens) (UniProt Q8NGQ6)
T5 sequence (whole entry): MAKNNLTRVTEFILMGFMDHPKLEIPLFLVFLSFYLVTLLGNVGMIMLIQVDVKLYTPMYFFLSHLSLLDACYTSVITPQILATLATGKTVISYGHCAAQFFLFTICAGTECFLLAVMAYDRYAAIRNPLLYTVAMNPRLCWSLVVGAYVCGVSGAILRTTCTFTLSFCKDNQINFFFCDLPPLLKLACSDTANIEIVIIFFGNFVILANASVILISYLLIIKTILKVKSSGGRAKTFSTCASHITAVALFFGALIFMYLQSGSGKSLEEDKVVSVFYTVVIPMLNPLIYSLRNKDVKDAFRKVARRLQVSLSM
Summary of the method: as §1

OR9K2 (Homo sapiens) = molecular target: T6, OR9K2 (Homo sapiens) (UniProt Q8NGE7)
T6 sequence (whole entry): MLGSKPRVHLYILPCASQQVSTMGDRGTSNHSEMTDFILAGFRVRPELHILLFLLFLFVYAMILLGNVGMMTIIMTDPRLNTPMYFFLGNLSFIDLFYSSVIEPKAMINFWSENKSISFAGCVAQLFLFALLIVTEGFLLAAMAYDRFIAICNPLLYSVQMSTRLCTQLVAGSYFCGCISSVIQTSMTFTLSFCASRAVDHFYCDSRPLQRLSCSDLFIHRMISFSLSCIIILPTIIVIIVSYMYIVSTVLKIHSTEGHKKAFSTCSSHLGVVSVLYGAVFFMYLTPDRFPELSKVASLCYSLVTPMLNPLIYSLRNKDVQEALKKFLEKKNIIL
Summary of the method: as §1

OR9G4 H6Y N206D V222A = system: T7, OR9G4 H6Y N206D V222A
T7 sequence (whole entry): T3 sequence (whole entry) with H6Y, N206D, V222A
Summary of the method: as §1

OR9G4 N206D V222A = system: T8, OR9G4 N206D V222A
T8 sequence (whole entry): T3 sequence (whole entry) with N206D, V222A
Summary of the method: as §1

OR9G9 = system: T9, OR9G9
T9 sequence (whole entry): T4 sequence (whole entry) with C193G
Summary of the method: as §1

OR9K2 R207H = system: T10, OR9K2 R207H
T10 sequence (whole entry): T6 sequence (whole entry) with R207H
Summary of the method: as §1

Measured: odorant receptor agonist call;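 note: active if original authors judged signal statistically different from baseline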

CCCCCC(=O)C(C)C(C)=O (stereo not drawn)
inactive: OR9A4 (Homo sapiens) | OR9G1 (Homo sapiens) | OR9G4 (Homo sapiens) | OR9G9 (Homo sapiens) | OR9I1 (Homo sapiens) | OR9K2 (Homo sapiens)

CCC(S)C(C)CO (stereo not drawn)
inactive: OR9A4 (Homo sapiens) | OR9G1 (Homo sapiens) | OR9G4 (Homo sapiens) | OR9G9 (Homo sapiens) | OR9I1 (Homo sapiens) | OR9K2 (Homo sapiens)

CC1=NC(C)C(C)S1 (stereo not drawn)
inactive: OR9A4 (Homo sapiens) | OR9G1 (Homo sapiens) | OR9G4 (Homo sapiens) | OR9G4 H6Y N206D V222A | OR9G4 N206D V222A | OR9G9 | OR9I1 (Homo sapiens) | OR9K2 (Homo sapiens) | OR9K2 R207H

CCCC(S)CCOC(C)=O (stereo not drawn)
inactive: OR9A4 (Homo sapiens) | OR9G1 (Homo sapiens) | OR9G4 (Homo sapiens) | OR9G4 H6Y N206D V222A | OR9G4 N206D V222A | OR9G9 | OR9I1 (Homo sapiens) | OR9K2 (Homo sapiens) | OR9K2 R207H

CCC1OC(=O)C(O)=C1C (stereo not drawn)
inactive: OR9A4 (Homo sapiens) | OR9G1 (Homo sapiens) | OR9G4 (Homo sapiens) | OR9G4 H6Y N206D V222A | OR9G4 N206D V222A | OR9G9 | OR9I1 (Homo sapiens) | OR9K2 (Homo sapiens) | OR9K2 R207H

Cc1cnc(C)c(C)n1
inactive: OR9A4 (Homo sapiens) | OR9G1 (Homo sapiens) | OR9G4 (Homo sapiens) | OR9G4 H6Y N206D V222A | OR9G4 N206D V222A | OR9G9 | OR9I1 (Homo sapiens) | OR9K2 (Homo sapiens) | OR9K2 R207H

CCCCCC(S)C(C)CO (stereo not drawn)
inactive: OR9A4 (Homo sapiens) | OR9G1 (Homo sapiens) | OR9G4 (Homo sapiens) | OR9G9 (Homo sapiens) | OR9I1 (Homo sapiens) | OR9K2 (Homo sapiens)

CC1=C(O)C(=O)C(C)O1 (stereo not drawn)
inactive: OR9A4 (Homo sapiens) | OR9G1 (Homo sapiens) | OR9G4 (Homo sapiens) | OR9G4 H6Y N206D V222A | OR9G4 N206D V222A | OR9G9 | OR9I1 (Homo sapiens) | OR9K2 (Homo sapiens) | OR9K2 R207H

CC1CCCCCCCCCCCCC(=O)C1 (stereo not drawn)
inactive: OR9A4 (Homo sapiens) | OR9G1 (Homo sapiens) | OR9G4 (Homo sapiens) | OR9G9 (Homo sapiens) | OR9I1 (Homo sapiens) | OR9K2 (Homo sapiens)

CC(=O)c1c(C)c([N+](=O)[O-])c(C(C)(C)C)c([N+](=O)[O-])c1C
inactive: OR9A4 (Homo sapiens) | OR9G1 (Homo sapiens) | OR9G4 (Homo sapiens) | OR9G9 (Homo sapiens) | OR9I1 (Homo sapiens) | OR9K2 (Homo sapiens)

CC(CO)CS (stereo not drawn)
inactive: OR9A4 (Homo sapiens) | OR9G1 (Homo sapiens) | OR9G4 (Homo sapiens) | OR9G9 (Homo sapiens) | OR9I1 (Homo sapiens) | OR9K2 (Homo sapiens)

CCCCCCC=CCCC=O
inactive: OR9A4 (Homo sapiens) | OR9G1 (Homo sapiens) | OR9G4 (Homo sapiens) | OR9G4 H6Y N206D V222A | OR9G4 N206D V222A | OR9G9 (Homo sapiens) | OR9I1 (Homo sapiens) | OR9K2 R207H

CCCCC(S)C(C)CO (stereo not drawn)
inactive: OR9A4 (Homo sapiens) | OR9G1 (Homo sapiens) | OR9G4 (Homo sapiens) | OR9G9 (Homo sapiens) | OR9I1 (Homo sapiens) | OR9K2 (Homo sapiens)

CC1=C(O)C(=O)OC1C (stereo not drawn)
inactive: OR9A4 (Homo sapiens) | OR9G1 (Homo sapiens) | OR9G4 (Homo sapiens) | OR9G4 H6Y N206D V222A | OR9G4 N206D V222A | OR9G9 | OR9I1 (Homo sapiens) | OR9K2 (Homo sapiens) | OR9K2 R207H

CCC1OC(C)=C(O)C1=O (stereo not drawn)
inactive: OR9A4 (Homo sapiens) | OR9G1 (Homo sapiens) | OR9G4 (Homo sapiens) | OR9G4 H6Y N206D V222A | OR9G4 N206D V222A | OR9G9 | OR9I1 (Homo sapiens) | OR9K2 (Homo sapiens) | OR9K2 R207H

From the M2OR odorant receptor database
